How the values were obtained:
Cytochrome P450 3A5 = Cytochrome P450 3A5 (Homo sapiens, UniProt P20815); experiment: Drug metabolism assessed as human CYP3A5-mediated formation of 12-OHNVP at 10 uM pre-incubated for 30 mins followed by addition of NADPH regenerating reagents by uHPLC-MS analysis; format: ADME; settings: recombinant enzyme
Outline: (§1)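 Insect-cell microsomes with single cDNA-expressed human P450 (100 nM) in 0.1 M potassium phosphate; 10 μM substrate prewarmed 5 min at 37 °C with NADPH-regenerating system, reaction started by adding microsomes; 30 min at 37 °C, 0.1% DMSO. Stopped, dried, reconstituted in methanol; triple-quadrupole SRM (12-OH 283.1→223.0, 2-OH 283.1→160.9, 3-OH 283.1→241.9), peak height; three replicates, mean ± SD.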

Cytochrome P450 2C8 = target: T1, Cytochrome P450 2C8 (Homo sapiens, UniProt P10632); experiment: Drug metabolism assessed as human CYP2C8-mediated formation of 12-OHNVP at 10 uM […] by uHPLC-MS analysis; format: ADME; settings: recombinant enzyme; outline: as §1
T1 sequence (P10632 whole entry): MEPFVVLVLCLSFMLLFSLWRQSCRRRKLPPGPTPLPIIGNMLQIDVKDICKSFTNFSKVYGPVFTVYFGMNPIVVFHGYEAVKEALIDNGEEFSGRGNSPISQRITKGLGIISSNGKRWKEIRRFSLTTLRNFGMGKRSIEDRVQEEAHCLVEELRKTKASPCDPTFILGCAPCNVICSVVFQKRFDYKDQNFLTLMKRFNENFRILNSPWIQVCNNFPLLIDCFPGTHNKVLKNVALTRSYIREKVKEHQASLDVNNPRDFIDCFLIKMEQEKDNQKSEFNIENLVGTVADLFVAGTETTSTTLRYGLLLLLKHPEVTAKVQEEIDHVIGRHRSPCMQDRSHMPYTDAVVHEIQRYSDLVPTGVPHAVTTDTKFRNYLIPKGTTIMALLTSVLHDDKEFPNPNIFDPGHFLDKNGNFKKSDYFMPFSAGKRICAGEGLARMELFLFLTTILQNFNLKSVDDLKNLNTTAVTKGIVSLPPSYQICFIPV

Hepatocyte [1] = experiment: Induction of change in Igfbp1 protein expression in C57BL/6J mouse primary hepatocytes at 400 uM incubated for 8 hrs by relative-quantitation label-free proteomics analysis relative to NVP; format: cell-based
Outline: (§2)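 Fresh primary hepatocytes from male C57BL/6J mice aged 8–13 weeks, adhered overnight, then given fresh medium containing compound (400 μM), NVP (400 μM) or vehicle (0.2% DMSO) for 8 h. Lysate reduced (DTT) and alkylated (iodoacetamide), acetone-precipitated and digested with trypsin. Label-free Top10 nanoLC-MS with precursor ion area quantitation; unpaired t test P values, Cohen's d effect size.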

[2] = Drug metabolism in C57BL/6J mouse primary hepatocytes assessed as Cytochrome P450-mediated formation of 8-OHD3NVP at 10 uM incubated for 24 hrs by uHPLC-MS analysis; format: ADME, cell-based
Outline: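 Fresh hepatocytes from male C57BL/6J mice (8–13 weeks), adhered overnight, then 10 μM substrate or vehicle (0.1% DMSO) for 24 h. Medium extracted with acetonitrile (50% final), dried, reconstituted in methanol; uHPLC-Orbitrap targeted SIM plus PRM (monooxygenated metabolites) or high-resolution ions (O-glucuronides, 459.1510/462.1700 ±5 ppm); four experimental replicates.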

Hepatocyte [3] = experiment: Induction of change in KARS protein expression in human primary hepatocytes at 10 uM incubated for 48 hrs by relative-quantitation label-free proteomics analysis relative to NVP; format: cell-based
Outline: as §2, with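 “Cryoplateable pooled human” for “Fresh primary”, “(10 mixed-sex donors per pool; three pools),” for “from male C57BL/6J mice aged 8–13 weeks,”, “(10” for “(400”, “(0.1%” for “(0.2%”, “48” for “8”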

Hepatocyte [4] = experiment: Induction of change in PLEKHA6 protein expression in human primary hepatocytes at 10 uM incubated for 48 hrs by relative-quantitation label-free proteomics analysis relative to NVP; format: cell-based
Outline: as §2, with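 “Cryoplateable pooled human” for “Fresh primary”, “(10 mixed-sex donors per pool; three pools),” for “from male C57BL/6J mice aged 8–13 weeks,”, “(10” for “(400”, “(0.1%” for “(0.2%”, “48” for “8”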

Cytochrome P450 = experiment: Drug metabolism in human primary hepatocytes assessed as Cytochrome P450-mediated formation of 8-OHNVP at 10 uM incubated for 24 to 48 hrs by uHPLC-MS analysis; format: ADME, cell-based
Outline: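 Cryoplateable pooled human hepatocytes (10 mixed-sex donors per pool, three lots), adhered overnight, then 10 μM substrate or vehicle (0.1% DMSO) for 24 or 48 h in InVitroGRO CP medium. Medium extracted with 50% acetonitrile, dried, reconstituted in methanol; uHPLC-Orbitrap MS/MS for monooxygenated metabolites, high-resolution MS for O-glucuronide.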

Hepatocyte [5] = experiment: Induction of change in TM9SF1 protein expression in human primary hepatocytes at 10 uM incubated for 48 hrs by relative-quantitation label-free proteomics analysis relative to NVP; format: cell-based
Outline: as §2, with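 “Cryoplateable pooled human” for “Fresh primary”, “(10 mixed-sex donors per pool; three pools),” for “from male C57BL/6J mice aged 8–13 weeks,”, “(10” for “(400”, “(0.1%” for “(0.2%”, “48” for “8”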

Cytochrome P450 2C9 = Cytochrome P450 2C9 (Homo sapiens, UniProt P11712); experiment: Drug metabolism assessed as human CYP2C9-mediated formation of 12-OHNVP at 10 uM pre-incubated for 30 mins followed by addition of NADPH regenerating reagents by uHPLC-MS analysis; format: ADME; settings: recombinant enzyme; outline: as §1
Chain of Cytochrome P450 2C9 (P11712 whole entry): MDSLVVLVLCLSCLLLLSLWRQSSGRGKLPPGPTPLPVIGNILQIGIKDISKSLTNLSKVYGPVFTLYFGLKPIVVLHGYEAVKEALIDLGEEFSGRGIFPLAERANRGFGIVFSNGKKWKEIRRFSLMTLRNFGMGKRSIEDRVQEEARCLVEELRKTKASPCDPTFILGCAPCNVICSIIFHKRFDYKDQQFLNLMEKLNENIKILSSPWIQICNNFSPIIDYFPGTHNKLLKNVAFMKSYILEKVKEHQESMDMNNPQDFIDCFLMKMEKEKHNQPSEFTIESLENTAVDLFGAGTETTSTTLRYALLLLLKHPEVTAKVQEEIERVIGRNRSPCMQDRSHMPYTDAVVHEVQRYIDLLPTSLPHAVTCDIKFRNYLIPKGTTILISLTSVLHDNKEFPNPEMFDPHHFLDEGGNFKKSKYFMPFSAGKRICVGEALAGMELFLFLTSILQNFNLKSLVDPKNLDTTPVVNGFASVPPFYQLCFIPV

Hepatocyte [6] = experiment: Induction of change in DERA protein expression in human primary hepatocytes at 10 uM incubated for 48 hrs by relative-quantitation label-free proteomics analysis relative to NVP; format: cell-based
Outline: as §2, with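 “Cryoplateable pooled human” for “Fresh primary”, “(10 mixed-sex donors per pool; three pools),” for “from male C57BL/6J mice aged 8–13 weeks,”, “(10” for “(400”, “(0.1%” for “(0.2%”, “48” for “8”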

Cytochrome P450 3A4 = Cytochrome P450 3A4 (Homo sapiens, UniProt P08684); experiment: Drug metabolism assessed as human CYP3A4-mediated formation of 12-OHNVP at 10 uM pre-incubated for 30 mins followed by addition of NADPH regenerating reagents by uHPLC-MS analysis; format: ADME; settings: recombinant enzyme; outline: as §1
Chain of Cytochrome P450 3A4 (P08684 whole entry): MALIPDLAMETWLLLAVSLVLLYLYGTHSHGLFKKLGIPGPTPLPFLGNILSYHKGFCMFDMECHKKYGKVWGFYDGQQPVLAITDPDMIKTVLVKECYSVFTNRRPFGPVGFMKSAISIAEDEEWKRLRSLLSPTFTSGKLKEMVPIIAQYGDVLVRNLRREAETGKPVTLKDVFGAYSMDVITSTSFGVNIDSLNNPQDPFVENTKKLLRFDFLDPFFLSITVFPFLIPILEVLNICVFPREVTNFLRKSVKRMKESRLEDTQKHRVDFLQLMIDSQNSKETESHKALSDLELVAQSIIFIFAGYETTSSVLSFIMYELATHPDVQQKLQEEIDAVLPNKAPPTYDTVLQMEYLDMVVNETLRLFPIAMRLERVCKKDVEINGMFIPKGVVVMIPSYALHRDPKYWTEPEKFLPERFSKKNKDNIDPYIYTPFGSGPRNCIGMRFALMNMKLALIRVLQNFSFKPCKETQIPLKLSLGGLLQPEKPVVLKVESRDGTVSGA

Hepatocyte [7] = experiment: Induction of change in Manf protein expression in C57BL/6J mouse primary hepatocytes at 400 uM incubated for 8 hrs by relative-quantitation label-free proteomics analysis relative to NVP; format: cell-based; outline: as §2
Hepatocyte [8] = experiment: Induction of change in PTP4A1 protein expression in human primary hepatocytes at 10 uM incubated for 48 hrs by relative-quantitation label-free proteomics analysis relative to NVP; format: cell-based
Outline: as §2, with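 “Cryoplateable pooled human” for “Fresh primary”, “(10 mixed-sex donors per pool; three pools),” for “from male C57BL/6J mice aged 8–13 weeks,”, “(10” for “(400”, “(0.1%” for “(0.2%”, “48” for “8”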

Hepatocyte [9] = experiment: Induction of change in RBM39 protein expression in human primary hepatocytes at 10 uM incubated for 48 hrs by relative-quantitation label-free proteomics analysis relative to NVP; format: cell-based
Outline: as §2, with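 “Cryoplateable pooled human” for “Fresh primary”, “(10 mixed-sex donors per pool; three pools),” for “from male C57BL/6J mice aged 8–13 weeks,”, “(10” for “(400”, “(0.1%” for “(0.2%”, “48” for “8”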

Cytochrome P450 2D6 = Cytochrome P450 2D6 (Homo sapiens, UniProt P10635); experiment: Drug metabolism assessed as human CYP2D6-mediated formation of 12-OHNVP at 10 uM pre-incubated for 30 mins followed by addition of NADPH regenerating reagents by uHPLC-MS analysis; format: ADME; settings: recombinant enzyme; outline: as §1
Chain of Cytochrome P450 2D6 (P10635 whole entry): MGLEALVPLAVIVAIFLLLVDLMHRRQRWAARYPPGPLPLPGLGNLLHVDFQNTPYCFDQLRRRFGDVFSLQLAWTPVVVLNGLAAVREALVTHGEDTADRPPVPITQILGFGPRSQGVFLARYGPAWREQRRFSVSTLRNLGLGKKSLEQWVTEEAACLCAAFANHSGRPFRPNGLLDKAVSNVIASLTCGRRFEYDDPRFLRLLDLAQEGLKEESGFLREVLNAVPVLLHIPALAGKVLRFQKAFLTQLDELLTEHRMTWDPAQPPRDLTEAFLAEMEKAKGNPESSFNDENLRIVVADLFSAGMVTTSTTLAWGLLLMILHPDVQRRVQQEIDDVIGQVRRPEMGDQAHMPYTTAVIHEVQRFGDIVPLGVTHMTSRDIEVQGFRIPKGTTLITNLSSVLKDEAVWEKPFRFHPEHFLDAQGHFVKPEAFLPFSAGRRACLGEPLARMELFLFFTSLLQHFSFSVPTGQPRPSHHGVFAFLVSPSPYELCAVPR

Hepatocyte [10] = experiment: Toxicity in C57BL/6J mouse primary hepatocytes assessed as reduction in cell viability by measuring EtBr-positive cell nuclei level at 400 uM incubated for 8 hrs by EtBr/AcrO staining based assay (reference value: 19%)
Outline: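 Fresh male C57BL/6J mouse hepatocytes on collagen-coated coverslips, 400 μM compound or vehicle (0.2% DMSO) for 8 h; 10 μM staurosporine as positive control. Ethidium bromide/acridine orange costaining, imaging, percentage of EtBr-positive nuclei scored as dead cells; unpaired two-tailed t test.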

Hepatocyte [11] = experiment: Induction of change in CYC1 protein expression in human primary hepatocytes at 10 uM incubated for 48 hrs by relative-quantitation label-free proteomics analysis relative to NVP; format: cell-based
Outline: as §2, with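 “Cryoplateable pooled human” for “Fresh primary”, “(10 mixed-sex donors per pool; three pools),” for “from male C57BL/6J mice aged 8–13 weeks,”, “(10” for “(400”, “(0.1%” for “(0.2%”, “48” for “8”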

Chain of Cytochrome P450 3A5 (P20815 whole entry): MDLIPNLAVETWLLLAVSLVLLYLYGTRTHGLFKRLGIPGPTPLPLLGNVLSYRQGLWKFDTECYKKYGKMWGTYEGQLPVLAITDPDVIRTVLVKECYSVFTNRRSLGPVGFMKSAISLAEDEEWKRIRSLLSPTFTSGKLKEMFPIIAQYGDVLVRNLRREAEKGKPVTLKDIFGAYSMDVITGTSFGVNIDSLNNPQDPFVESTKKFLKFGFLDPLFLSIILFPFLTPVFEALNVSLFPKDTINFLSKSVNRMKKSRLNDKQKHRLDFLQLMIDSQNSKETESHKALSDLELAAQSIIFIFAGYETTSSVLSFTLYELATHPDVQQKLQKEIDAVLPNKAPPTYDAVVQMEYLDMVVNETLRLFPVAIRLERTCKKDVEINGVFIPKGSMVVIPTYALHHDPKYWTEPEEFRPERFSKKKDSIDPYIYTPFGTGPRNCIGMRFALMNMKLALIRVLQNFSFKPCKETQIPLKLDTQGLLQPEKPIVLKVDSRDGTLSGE

## [2H]C([2H])([2H])c1ccnc2c1NC(=O)c1cccnc1N2C1CC1
Cytochrome P450 3A5
  Drug metabolism: Metabolite_Notdetected
Cytochrome P450 2C8
  Drug metabolism: Metabolite_Detected
Hepatocyte [1]
  fold change (FC): 4.7
[2]
  Drug metabolism: Metabolite_Notdetected
Hepatocyte [3]
  fold change (FC): -1.42
Hepatocyte [4]
  fold change (FC): 1.59
Cytochrome P450
  Drug metabolism: Metabolite_Notdetected
Hepatocyte [5]
  fold change (FC): -1.86
Cytochrome P450 2C9
  Drug metabolism: Metabolite_Detected
Hepatocyte [6]
  fold change (FC): -1.63
Cytochrome P450 3A4
  Drug metabolism: Metabolite_Detected
Hepatocyte [7]
  fold change (FC): 1.3
Hepatocyte [8]
  fold change (FC): -2.42
Hepatocyte [9]
  fold change (FC): 1.7
Cytochrome P450 2D6
  Drug metabolism: Metabolite_Detected
Hepatocyte [10]
  Activity: 36.8%
Hepatocyte [11]
  fold change (FC): -1.4

— ChEMBL document CHEMBL4613248, “Twelfth-Position Deuteration of Nevirapine Reduces 12-Hydroxy-Nevirapine Formation and Nevirapine-Induced Hepatocyte Death” (J Med Chem, 2020)
